From ChEMBL document CHEMBL1128740, “[(Alkylamino)methyl]acrylophenones: potent and selective inhibitors of the epidermal growth factor receptor protein tyrosine kinase” (J Med Chem, 1995) come the findings set out here.

Experiment [1] is described as follows: In vitro inhibition of the Protein kinase C tyrosine kinase activity in A431 membranes. Format: cell membranes.
Another experiment has as its system A431 (Homo sapiens). Kind of experiment: Inhibition of EGF-dependent tyrosine phosphorylation in A431 cells.
Experiment [2] concerns the target Proto-oncogene tyrosine-protein kinase Src (Homo sapiens, UniProt P12931). Kind of experiment: In vitro inhibition of the c-src tyrosine kinase activity in A431 membranes using angiotensin II as phosphate acceptor as substrate. Format: cell membranes.
A further experiment concerns Balb/MK. Kind of experiment: Tested for antiproliferative activity using mouse epidermal keratinocytes cell line (BALB/MK). Format: functional, cell-based. Put shortly: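 BALB/MK mouse epidermal keratinocytes, which depend on EGF to proliferate. Compounds were kept as 10 mM DMSO stocks and freshly diluted. They were added 24 h after plating, at a final DMSO concentration of 0.5%. Growth was read by methylene blue staining after 3–5 days, and IC50 was determined.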

Experiment [3] has as its target v-abl tyrosine kinase (Abelson murine leukemia virus) (UniProt P00521). Kind of experiment: In vitro inhibition of the v-abl tyrosine kinase activity using purified v-abl kinase.
Experiment [4] deals with Epidermal growth factor receptor (Homo sapiens, UniProt P00533). Kind of experiment: In vitro inhibition of the Epidermal growth factor receptor activity in A431 membranes.
A further experiment relates to Mus musculus. Kind of experiment: Inhibition of EGF-dependent tyrosine phosphorylation in xenografts of the BT-20 tumor in nude mice. The format is functional, organism-based.

Sequence of Epidermal growth factor receptor (P00533 whole entry): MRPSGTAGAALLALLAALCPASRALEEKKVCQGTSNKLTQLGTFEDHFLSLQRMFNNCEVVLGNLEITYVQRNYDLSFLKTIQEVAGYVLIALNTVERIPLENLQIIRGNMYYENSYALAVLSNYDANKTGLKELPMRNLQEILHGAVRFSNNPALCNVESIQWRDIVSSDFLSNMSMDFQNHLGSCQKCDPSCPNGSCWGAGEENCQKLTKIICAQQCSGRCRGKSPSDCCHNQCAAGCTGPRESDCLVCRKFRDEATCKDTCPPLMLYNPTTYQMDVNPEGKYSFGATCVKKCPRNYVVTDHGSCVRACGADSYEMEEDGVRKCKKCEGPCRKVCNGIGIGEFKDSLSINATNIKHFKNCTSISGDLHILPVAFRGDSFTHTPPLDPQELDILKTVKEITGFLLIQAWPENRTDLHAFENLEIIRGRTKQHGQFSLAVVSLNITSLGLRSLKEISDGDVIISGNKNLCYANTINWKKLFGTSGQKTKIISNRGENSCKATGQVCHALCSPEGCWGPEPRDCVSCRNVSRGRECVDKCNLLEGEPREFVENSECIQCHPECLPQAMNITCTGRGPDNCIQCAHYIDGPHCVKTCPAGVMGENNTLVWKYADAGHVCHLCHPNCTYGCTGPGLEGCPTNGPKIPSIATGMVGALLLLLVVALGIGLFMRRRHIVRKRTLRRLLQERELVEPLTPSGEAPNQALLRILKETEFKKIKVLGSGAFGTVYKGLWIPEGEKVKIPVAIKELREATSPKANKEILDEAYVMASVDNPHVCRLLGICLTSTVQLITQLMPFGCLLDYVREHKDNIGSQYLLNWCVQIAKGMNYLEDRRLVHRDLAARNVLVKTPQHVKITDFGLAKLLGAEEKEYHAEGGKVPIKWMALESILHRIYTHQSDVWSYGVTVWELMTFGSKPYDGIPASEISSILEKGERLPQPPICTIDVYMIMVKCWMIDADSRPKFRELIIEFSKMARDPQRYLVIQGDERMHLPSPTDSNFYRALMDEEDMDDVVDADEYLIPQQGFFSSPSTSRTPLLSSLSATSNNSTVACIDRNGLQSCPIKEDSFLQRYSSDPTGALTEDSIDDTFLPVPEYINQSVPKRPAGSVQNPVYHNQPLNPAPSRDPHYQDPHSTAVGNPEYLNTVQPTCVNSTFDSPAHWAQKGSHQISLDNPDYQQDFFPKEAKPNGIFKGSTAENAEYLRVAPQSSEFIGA
Sequence of v-abl tyrosine kinase (Abelson murine leukemia virus) (P00521 whole entry, looked up): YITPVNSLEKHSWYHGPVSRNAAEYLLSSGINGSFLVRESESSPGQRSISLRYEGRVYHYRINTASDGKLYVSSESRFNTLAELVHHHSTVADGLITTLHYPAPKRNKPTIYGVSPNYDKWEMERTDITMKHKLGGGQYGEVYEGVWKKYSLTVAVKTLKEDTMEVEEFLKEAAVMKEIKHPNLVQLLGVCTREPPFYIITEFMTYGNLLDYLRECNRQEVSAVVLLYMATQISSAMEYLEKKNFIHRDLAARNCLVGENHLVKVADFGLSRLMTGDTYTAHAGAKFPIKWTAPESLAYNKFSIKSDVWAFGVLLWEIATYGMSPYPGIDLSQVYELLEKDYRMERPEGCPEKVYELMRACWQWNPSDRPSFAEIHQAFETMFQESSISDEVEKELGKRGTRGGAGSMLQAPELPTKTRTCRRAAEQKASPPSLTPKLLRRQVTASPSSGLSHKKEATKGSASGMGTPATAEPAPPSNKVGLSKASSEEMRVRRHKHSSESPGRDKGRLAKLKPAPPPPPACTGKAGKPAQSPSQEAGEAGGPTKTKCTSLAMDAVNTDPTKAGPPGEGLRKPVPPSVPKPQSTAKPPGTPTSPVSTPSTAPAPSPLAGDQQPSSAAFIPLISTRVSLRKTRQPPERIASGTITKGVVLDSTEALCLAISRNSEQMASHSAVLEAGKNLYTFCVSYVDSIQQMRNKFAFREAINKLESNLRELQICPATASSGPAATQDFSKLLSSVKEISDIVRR
Sequence of Proto-oncogene tyrosine-protein kinase Src (P12931 2-536 limits assumed): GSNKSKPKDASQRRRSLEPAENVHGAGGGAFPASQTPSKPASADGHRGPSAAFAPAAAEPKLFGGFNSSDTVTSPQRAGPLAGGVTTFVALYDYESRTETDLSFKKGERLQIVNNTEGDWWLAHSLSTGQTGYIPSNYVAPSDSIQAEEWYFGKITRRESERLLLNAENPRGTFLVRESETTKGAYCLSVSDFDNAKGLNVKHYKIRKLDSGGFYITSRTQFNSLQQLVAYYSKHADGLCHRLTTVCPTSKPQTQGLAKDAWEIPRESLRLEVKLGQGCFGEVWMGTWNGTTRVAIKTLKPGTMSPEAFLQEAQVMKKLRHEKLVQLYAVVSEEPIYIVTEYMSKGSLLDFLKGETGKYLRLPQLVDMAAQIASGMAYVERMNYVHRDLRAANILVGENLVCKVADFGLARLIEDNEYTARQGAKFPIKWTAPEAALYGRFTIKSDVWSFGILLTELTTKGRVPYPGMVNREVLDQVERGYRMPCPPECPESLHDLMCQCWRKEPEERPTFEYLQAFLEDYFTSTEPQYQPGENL

In the case of `C=C(CN1CCOCC1)C(=O)c1ccc(OCc2ccccc2)cc1`, the IC50 in experiment [1] was 110 µM; with A431 (Homo sapiens) it was 100 µM; in experiment [2], greater than 100 µM; in the experiment on Balb/MK, 1.8 µM; in experiment [3], greater than 100 µM; in experiment [4], 1.1 µM.
Take `CC(CN(C)C)C(=O)c1ccc(OS(=O)(=O)c2ccc(C(=O)O)cc2)cc1` (configuration not stated): the IC50 in the experiment with A431 (Homo sapiens) was 100 µM; with Balb/MK, greater than 50 µM; in experiment [4], 100 µM.
Turning to `CN(C)CC(CSCCN)C(=O)c1ccc(OCc2ccccc2)cc1` (configuration not stated), the half-inhibitory concentration (IC50) is greater than 100 µM in experiment [1]; 25 µM with A431 (Homo sapiens); greater than 100 µM in experiment [2]; 4.1 µM in the experiment on Balb/MK; greater than 50 µM in experiment [3]; 8.8 µM in experiment [4].
With `C=C(CN(C)C)C(=O)c1ccccc1`, the IC50 in the experiment with Mus musculus is greater than 100 µM; in experiment [1], 500 µM; in experiment [2] it was greater than 100 µM; in the experiment on Balb/MK it was 9.3 µM; in experiment [3] it was greater than 100 µM; in experiment [4], 5.6 µM.
Regarding `CCOC(=O)C1CCN(CCC(=O)c2ccc(OCc3ccccc3)cc2)CC1`, the IC50 is greater than 500 µM in experiment [1]; greater than 100 µM in the experiment with A431 (Homo sapiens); greater than 100 µM in experiment [2]; 40.2 µM with Balb/MK; greater than 100 µM in experiment [3]; 0.3 µM in experiment [4].
For the compound `C=C(CN(C)C)C(=O)c1ccc(OS(=O)(=O)c2ccc(C(=O)N(C)C)cc2)cc1`, the IC50 in experiment [1] was 180 µM; in experiment [2], greater than 50 µM; in the experiment on Balb/MK it was 2.8 µM; in experiment [3] it was 70 µM; in experiment [4] it was 0.7 µM.
Turning to `C=C(CN1CCNCC1)C(=O)c1ccc(OCc2ccccc2)cc1`, the IC50 in experiment [1] is 310 µM; with A431 (Homo sapiens), greater than 100 µM; in experiment [2], greater than 100 µM; in the experiment with Balb/MK it was 0.95 µM; in experiment [3], greater than 100 µM; in experiment [4] it was 1.5 µM.
As to `CN(C)CCC(=O)c1ccc(OCc2ccccc2)cc1`, the half-inhibitory concentration (IC50) was greater than 100 µM in experiment [1]; greater than 100 µM in the experiment on A431 (Homo sapiens); greater than 100 µM in experiment [2]; 46.2 µM in the experiment with Balb/MK; greater than 100 µM in experiment [3]; 1.5 µM in experiment [4].
Turning to `CN(C)CC(CSc1ccccc1)C(=O)c1ccc(OCc2ccccc2)cc1` (configuration not stated), the IC50 in experiment [1] is greater than 500 µM; in the experiment on A431 (Homo sapiens), 100 µM; in experiment [2], greater than 50 µM; in the experiment on Balb/MK, 1.6 µM; in experiment [3] it was greater than 50 µM; in experiment [4], 7.3 µM.
As for `C=C(CN1CCCCC1)C(=O)c1ccc(OCc2ccccc2)cc1`, the IC50 in experiment [1] was 140 µM; in the experiment on A431 (Homo sapiens), greater than 100 µM; in experiment [2] it was greater than 100 µM; in the experiment on Balb/MK it was 3.5 µM; in experiment [3], greater than 100 µM; in experiment [4], 1.1 µM.
As to `COC(=O)c1ccccc1SCC(CN(C)C)C(=O)c1ccc(OCc2ccccc2)cc1` (configuration not stated), the IC50 in experiment [1] is greater than 500 µM; in the experiment on A431 (Homo sapiens), 25 µM; in experiment [2], greater than 100 µM; in the experiment on Balb/MK, 1.24 µM; in experiment [3] it was greater than 100 µM; in experiment [4] it was 8.8 µM.
On to `O=C(CCN1CCOCC1)c1ccc(OCc2ccccc2)cc1`, for which the IC50 in experiment [1] is 420 µM; in the experiment on A431 (Homo sapiens), greater than 100 µM; in experiment [2], greater than 100 µM; with Balb/MK it was 33.9 µM; in experiment [3], greater than 100 µM; in experiment [4], 1.5 µM.
`O=c1c(-c2ccc(O)cc2)coc2cc(O)cc(O)c12` [GENISTEIN]: the figures for the IC50 in experiment [1], in experiment [2] and in experiment [3] were 15 µM, 75 µM and 10 µM, respectively.
Take `C=C(CN(C)C)C(=O)c1ccc(OS(=O)(=O)c2ccc(C(=O)O)cc2)cc1`: the concentration for half-maximal inhibition (IC50) was greater than 500 µM in experiment [1]; 100 µM in the experiment with A431 (Homo sapiens); greater than 100 µM in experiment [2]; greater than 50 µM in the experiment on Balb/MK; 50 µM in experiment [3]; 0.23 µM in experiment [4].
Regarding `CN(C)CCCC(=O)c1ccc(OCc2ccccc2)cc1`, the IC50 in the experiment with A431 (Homo sapiens) was greater than 100 µM; with Balb/MK, greater than 50 µM; in experiment [3] it was greater than 100 µM; in experiment [4], greater than 100 µM.
For `CN(C)CC(CNNC(N)=O)C(=O)c1ccc(OCc2ccccc2)cc1` (configuration not stated), the IC50 in experiment [1] is greater than 500 µM; with A431 (Homo sapiens), 50 µM; in experiment [2], greater than 100 µM; in the experiment on Balb/MK, 2 µM; in experiment [3] it was greater than 100 µM; in experiment [4], 3.9 µM.
With `C=C(CN(C)C)C(=O)c1ccc(OCc2ccccc2)c(O)c1`, the IC50 is 86 µM in experiment [1]; greater than 100 µM with A431 (Homo sapiens); 50 µM in experiment [2]; 3.3 µM in the experiment on Balb/MK; greater than 50 µM in experiment [3]; 0.67 µM in experiment [4].
For `O=C(CCN1CCCCC1)c1ccc(OCc2ccccc2)cc1`, the IC50 is greater than 500 µM in experiment [1]; 100 µM with A431 (Homo sapiens); greater than 100 µM in experiment [2]; 25.6 µM with Balb/MK; greater than 100 µM in experiment [3]; 1.8 µM in experiment [4].
For `CN(C)CCC(=O)c1ccc(OCc2ccccc2)c(O)c1`, the IC50 was 500 µM in experiment [1]; 50 µM in the experiment on A431 (Homo sapiens); greater than 50 µM in experiment [2]; 9.3 µM in the experiment with Balb/MK; greater than 100 µM in experiment [3]; 0.36 µM in experiment [4].
On to `C=C(CN(C)C)C(=O)c1ccc(OS(=O)(=O)c2ccc(C(=O)O)c(O)c2)cc1`, for which the IC50 was 140 µM in experiment [1] and greater than 50 µM in the experiment on Balb/MK.
Take `C=C(CN(C)C)C(=O)c1ccc(OCc2ccccc2)cc1`: the IC50 in experiment [1] is 215 µM; in experiment [2], greater than 100 µM; in the experiment with Balb/MK it was 6.1 µM; in experiment [3], greater than 100 µM.
`Cc1ccc(SCC(CN(C)C)C(=O)c2ccc(OCc3ccccc3)cc2)cc1C` (configuration not stated): the IC50 was greater than 500 µM in experiment [1]; 100 µM in the experiment on A431 (Homo sapiens); greater than 100 µM in experiment [2]; 1.21 µM with Balb/MK; greater than 100 µM in experiment [3]; 2.1 µM in experiment [4].
